Test results: ChEMBL document CHEMBL1149259, “Potent N-(1,3-thiazol-2-yl)pyridin-2-amine vascular endothelial growth factor receptor tyrosine kinase inhibitors with excellent pharmacokinetics and low affinity for the hERG ion channel” (J Med Chem, 2004)
Calls of active or inactive are those of the source. The rule behind the calls is not given here.

Tests used:
[1] = target: T1, Vascular endothelial growth factor receptor 2 (Homo sapiens, UniProt P35968); assay: Inhibition of KDR
[2] = Bioavailability in rhesus monkey at 1 mg/kg, iv and 1 mg/kg, po; assay type: ADME, organism-based, Macaca mulatta; settings: in vivo
How it was run: (§1)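 Fasted rhesus monkeys, two, crossover design: 1 mg/kg po as a solution in 0.05 M citric acid, and on a separate occasion 1 mg/kg iv as a DMSO solution. Half-life, clearance, Vdss and F reported as the two-animal average.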

Cytochrome P450 2C9 = Cytochrome P450 2C9 (Homo sapiens, UniProt P11712); assay: Inhibition of human CYP2C9; assay type: ADME
How it was run: (§2)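 Human liver microsomes; inhibition of probe-substrate metabolism measured with diclofenac (CYP2C9), […] (CYP2D6) and testosterone (CYP3A4).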

[3] = Lipophilicity, log P of the compound; assay type: physicochemical; settings: octanol/water
[4] = target: Vascular endothelial growth factor receptor 2 (Mus musculus, UniProt P35918); assay: Inhibition of VEGF-induced mouse lung KDR phosphorylation
How it was run: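 Tyrosine phosphorylation of lung KDR compared between treated and untreated lungs as a function of dose and time after dosing. In vivo IC50 expressed as plasma concentration.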

[5] = Volume of distribution in rhesus monkey at 1 mg/kg, iv and 1 mg/kg, po; assay type: ADME, organism-based, Macaca mulatta; settings: in vivo, read-out: Vdss; how it was run: as §1
Cytochrome P450 3A4 = Cytochrome P450 3A4 (Homo sapiens, UniProt P08684); assay: Inhibition of human CYP3A4; assay type: ADME; how it was run: as §2
[6] = Volume of distribution in Sprague-Dawley rat at 2 mg/kg, iv and 10 mg/kg, po; assay type: ADME, organism-based; settings: in vivo, read-out: Vdss
How it was run: (§3)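 Fasted male Sprague-Dawley rats, three per group: 2 mg/kg bolus iv as a DMSO solution and 10 mg/kg by oral gavage as a solution in 0.05 M citric acid. Clearance, Vdss and F given as mean with standard deviation.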

[7] = Clearance in Sprague-Dawley rat at 2 mg/kg, iv and 10 mg/kg, po; assay type: ADME, organism-based; settings: in vivo; how it was run: as §3
[8] = Volume of distribution in Beagle dog at 1 mg/kg, iv and 1 mg/kg, po; assay type: ADME, organism-based, Canis lupus familiaris; settings: in vivo, read-out: Vdss
How it was run: (§4)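 Fasted beagle dogs, two per compound; iv 1 mg/kg as a DMSO solution; po 1 mg/kg as a solution in 0.05 M citric acid (aq) or HCl-acidified methocel. Plasma half-life, clearance, Vdss and oral bioavailability F taken as the average of the two dogs.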

[9] = Clearance in rhesus monkey at 1 mg/kg, iv and 1 mg/kg, po; assay type: ADME, organism-based, Macaca mulatta; settings: in vivo; how it was run: as §1
[10] = Clearance in Beagle dog at 1 mg/kg, iv and 1 mg/kg, po; assay type: ADME, organism-based, Canis lupus familiaris; settings: in vivo; how it was run: as §4
[11] = target: T1, Vascular endothelial growth factor receptor 2; assay: Inhibition of VEGF-induced KDR autophosphorylation expressed in HEK293 cells; assay type: functional, cell-based
[12] = Bioavailability in Beagle dog at 1 mg/kg, iv and 1 mg/kg, po; assay type: ADME, organism-based, Canis lupus familiaris; settings: in vivo; how it was run: as §4
[13] = target: Voltage-gated inwardly rectifying potassium channel KCNH2 (Homo sapiens, UniProt Q12809); assay: Displacement of [35S][…] from human ERG expressed in HEK293 cells; assay type: cell-based; settings: read-out: Inflection point
Cytochrome P450 2D6 = Cytochrome P450 2D6 (Homo sapiens, UniProt P10635); assay: Inhibition of human CYP2D6; assay type: ADME; how it was run: as §2
Homo sapiens = species: Homo sapiens; assay: Protein binding in human plasma; settings: read-out: PPB (converted)
[14] = Clearance in Beagle dog at 0.25 mg/kg, iv and 1 mg/kg, po; assay type: ADME, organism-based, Canis lupus familiaris; settings: in vivo
How it was run: (§5)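 Fasted beagle dogs, two per compound; iv 0.25 mg/kg as a DMSO solution, po 1 mpk as a solution in HCl-acidified methocel or 0.05 M citric acid (aq). Half-life, plasma clearance and steady-state volume of distribution taken from the iv leg; values are the average of the two dogs.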

[15] = Volume of distribution in Beagle dog at 0.25 mg/kg, iv and 1 mg/kg, po; assay type: ADME, organism-based, Canis lupus familiaris; settings: in vivo, read-out: Vdss; how it was run: as §5
[16] = Half life in Beagle dog at 0.25 mg/kg, iv and 1 mg/kg, po; assay type: ADME, organism-based, Canis lupus familiaris; settings: in vivo; how it was run: as §5
Canis familiaris [17] = assay: Increase in QT prolongation in anesthetized dog up to 22 uM plasma level; assay type: functional, organism-based; settings: Canis lupus familiaris
Rhesus monkey = assay: Metabolic stability measured as N-Glucuronidation of the parent compound in iv dosed rhesus monkey; assay type: ADME, organism-based, Macaca mulatta; settings: in vivo
Rattus norvegicus = assay: Metabolic stability measured as N-Glucuronidation of the parent compound in iv dosed rat; assay type: ADME, organism-based; settings: in vivo
Canis familiaris [18] = assay: Increase in QT prolongation in anesthetized dog at 0.59 uM plasma level; assay type: functional, Canis lupus familiaris
[19] = Metabolic stability in rat liver microsome; assay type: ADME; settings: liver microsomes
[20] = Half life in Beagle dog at 1 mg/kg, iv and 1 mg/kg, po; assay type: ADME, organism-based, Canis lupus familiaris; settings: in vivo; how it was run: as §4
Canis familiaris [21] = assay: Increase in QT prolongation in anesthetized dog up to 60 uM plasma level; settings: Canis lupus familiaris

T1 sequence (P35968 whole entry): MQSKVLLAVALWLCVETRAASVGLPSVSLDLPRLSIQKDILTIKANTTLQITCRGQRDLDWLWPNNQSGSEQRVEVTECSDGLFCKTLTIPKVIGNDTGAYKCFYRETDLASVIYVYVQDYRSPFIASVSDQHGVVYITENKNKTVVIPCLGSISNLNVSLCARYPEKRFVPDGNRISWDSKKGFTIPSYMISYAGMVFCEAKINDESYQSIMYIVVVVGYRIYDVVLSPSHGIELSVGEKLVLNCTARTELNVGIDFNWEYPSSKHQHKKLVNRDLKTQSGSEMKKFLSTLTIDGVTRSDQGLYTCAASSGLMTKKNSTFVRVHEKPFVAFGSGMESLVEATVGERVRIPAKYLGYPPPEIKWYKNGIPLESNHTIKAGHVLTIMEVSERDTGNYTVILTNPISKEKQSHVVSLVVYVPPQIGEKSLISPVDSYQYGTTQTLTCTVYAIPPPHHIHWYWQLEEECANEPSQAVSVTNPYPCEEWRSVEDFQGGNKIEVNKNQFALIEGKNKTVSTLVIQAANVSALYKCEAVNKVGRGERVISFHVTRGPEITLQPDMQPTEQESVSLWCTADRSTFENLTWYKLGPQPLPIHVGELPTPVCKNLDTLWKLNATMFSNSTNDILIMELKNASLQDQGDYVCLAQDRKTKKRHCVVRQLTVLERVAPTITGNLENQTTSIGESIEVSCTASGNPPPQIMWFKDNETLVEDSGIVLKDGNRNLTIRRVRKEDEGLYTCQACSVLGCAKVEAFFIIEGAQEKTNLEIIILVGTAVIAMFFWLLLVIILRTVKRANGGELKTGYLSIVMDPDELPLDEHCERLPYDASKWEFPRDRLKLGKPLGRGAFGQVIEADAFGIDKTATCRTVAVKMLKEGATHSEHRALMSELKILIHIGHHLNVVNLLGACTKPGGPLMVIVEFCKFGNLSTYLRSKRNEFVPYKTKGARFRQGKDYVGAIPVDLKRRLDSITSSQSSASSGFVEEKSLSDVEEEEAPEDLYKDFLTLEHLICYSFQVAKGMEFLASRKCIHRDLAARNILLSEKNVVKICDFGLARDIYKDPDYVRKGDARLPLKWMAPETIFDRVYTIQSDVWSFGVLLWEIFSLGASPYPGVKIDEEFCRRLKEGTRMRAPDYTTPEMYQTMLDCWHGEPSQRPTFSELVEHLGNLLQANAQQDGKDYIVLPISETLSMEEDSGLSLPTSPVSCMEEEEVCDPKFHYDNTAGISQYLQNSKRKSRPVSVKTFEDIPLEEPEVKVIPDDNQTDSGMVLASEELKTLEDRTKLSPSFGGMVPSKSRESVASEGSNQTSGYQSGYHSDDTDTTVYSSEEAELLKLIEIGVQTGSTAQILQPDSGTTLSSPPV
Voltage-gated inwardly rectifying potassium channel KCNH2, sequence (Q12809 whole entry): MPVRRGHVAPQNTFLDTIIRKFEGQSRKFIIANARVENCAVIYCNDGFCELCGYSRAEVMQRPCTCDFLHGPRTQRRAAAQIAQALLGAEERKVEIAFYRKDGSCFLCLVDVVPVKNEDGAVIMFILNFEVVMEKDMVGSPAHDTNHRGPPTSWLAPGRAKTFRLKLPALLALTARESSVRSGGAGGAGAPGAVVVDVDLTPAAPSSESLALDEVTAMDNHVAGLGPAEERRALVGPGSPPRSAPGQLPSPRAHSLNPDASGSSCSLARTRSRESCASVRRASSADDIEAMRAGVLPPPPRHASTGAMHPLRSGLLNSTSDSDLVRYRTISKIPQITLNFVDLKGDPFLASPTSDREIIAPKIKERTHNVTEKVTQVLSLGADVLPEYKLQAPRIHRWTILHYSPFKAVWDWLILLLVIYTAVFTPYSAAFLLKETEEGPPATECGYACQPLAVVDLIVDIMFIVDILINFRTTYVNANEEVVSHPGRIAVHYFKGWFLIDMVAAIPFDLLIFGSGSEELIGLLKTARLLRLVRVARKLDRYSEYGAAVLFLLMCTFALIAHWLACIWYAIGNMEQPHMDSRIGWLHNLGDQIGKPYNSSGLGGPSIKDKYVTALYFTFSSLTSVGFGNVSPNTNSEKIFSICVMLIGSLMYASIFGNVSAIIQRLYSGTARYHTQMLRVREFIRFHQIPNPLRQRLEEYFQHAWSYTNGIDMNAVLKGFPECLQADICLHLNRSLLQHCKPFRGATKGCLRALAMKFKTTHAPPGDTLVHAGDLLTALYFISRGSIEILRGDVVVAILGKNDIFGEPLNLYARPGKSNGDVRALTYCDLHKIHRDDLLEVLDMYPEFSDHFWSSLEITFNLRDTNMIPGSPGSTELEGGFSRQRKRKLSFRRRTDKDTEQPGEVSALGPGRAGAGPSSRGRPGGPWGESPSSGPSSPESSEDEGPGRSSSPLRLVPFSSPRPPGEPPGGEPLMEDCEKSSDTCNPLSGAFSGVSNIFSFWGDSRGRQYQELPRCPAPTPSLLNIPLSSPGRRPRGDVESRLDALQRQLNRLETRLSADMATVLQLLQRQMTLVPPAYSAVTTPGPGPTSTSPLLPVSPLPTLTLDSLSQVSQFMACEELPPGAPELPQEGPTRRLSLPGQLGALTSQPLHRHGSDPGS
Cytochrome P450 2D6, sequence (P10635 whole entry): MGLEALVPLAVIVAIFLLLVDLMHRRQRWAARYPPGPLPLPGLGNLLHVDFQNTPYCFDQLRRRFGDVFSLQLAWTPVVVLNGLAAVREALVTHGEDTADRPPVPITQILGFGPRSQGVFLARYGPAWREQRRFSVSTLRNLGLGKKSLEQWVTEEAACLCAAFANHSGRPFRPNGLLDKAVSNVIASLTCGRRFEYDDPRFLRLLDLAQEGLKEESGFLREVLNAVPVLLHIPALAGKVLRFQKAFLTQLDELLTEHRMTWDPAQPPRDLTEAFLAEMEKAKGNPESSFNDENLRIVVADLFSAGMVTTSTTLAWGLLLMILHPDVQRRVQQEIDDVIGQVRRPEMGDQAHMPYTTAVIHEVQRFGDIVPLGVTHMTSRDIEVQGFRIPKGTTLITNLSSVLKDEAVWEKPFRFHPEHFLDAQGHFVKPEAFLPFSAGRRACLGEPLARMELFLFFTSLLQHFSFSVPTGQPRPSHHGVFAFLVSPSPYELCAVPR
Cytochrome P450 2C9, sequence (P11712 whole entry): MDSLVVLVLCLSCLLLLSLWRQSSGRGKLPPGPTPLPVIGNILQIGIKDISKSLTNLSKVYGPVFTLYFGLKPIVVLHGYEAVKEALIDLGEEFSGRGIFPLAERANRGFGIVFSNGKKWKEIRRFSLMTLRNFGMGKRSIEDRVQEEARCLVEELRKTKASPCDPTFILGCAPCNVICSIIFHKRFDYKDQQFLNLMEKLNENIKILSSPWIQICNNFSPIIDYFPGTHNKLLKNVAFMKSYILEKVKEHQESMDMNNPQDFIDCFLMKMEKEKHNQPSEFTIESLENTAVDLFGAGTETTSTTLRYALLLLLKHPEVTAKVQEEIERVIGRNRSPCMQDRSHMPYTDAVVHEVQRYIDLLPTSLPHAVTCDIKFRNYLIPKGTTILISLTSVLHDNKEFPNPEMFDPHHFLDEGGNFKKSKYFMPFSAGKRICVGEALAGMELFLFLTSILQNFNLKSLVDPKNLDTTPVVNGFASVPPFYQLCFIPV
Cytochrome P450 3A4, sequence (P08684 whole entry): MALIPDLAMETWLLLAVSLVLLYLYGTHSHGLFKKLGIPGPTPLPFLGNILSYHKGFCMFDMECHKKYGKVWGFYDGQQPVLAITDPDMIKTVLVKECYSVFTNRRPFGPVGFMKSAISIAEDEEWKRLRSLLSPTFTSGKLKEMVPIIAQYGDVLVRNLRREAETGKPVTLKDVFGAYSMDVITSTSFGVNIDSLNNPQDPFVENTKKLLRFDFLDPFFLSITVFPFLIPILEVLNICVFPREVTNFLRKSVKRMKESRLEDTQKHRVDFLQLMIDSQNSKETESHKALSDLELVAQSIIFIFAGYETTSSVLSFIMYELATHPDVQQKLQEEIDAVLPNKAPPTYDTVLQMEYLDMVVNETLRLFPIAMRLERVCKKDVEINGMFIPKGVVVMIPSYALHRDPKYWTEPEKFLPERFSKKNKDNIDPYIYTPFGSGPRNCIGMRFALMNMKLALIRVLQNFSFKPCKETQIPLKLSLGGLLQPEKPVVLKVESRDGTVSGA

| Structure (SMILES) | IC50 [1] [nM] | logP [3] | Vd [8] [L/kg] | clearance [10] [mL/min/kg] | IC50 [11] [nM] | bioavailability [12] [%] | IC50 [13] [nM] | also measured |
| --- | --- | --- | --- | --- | --- | --- | --- | --- |
| CNC(=O)N1CCN(Cc2ccnc(Nc3ncc(C#N)s3)c2)CC1 | 12 | 2.06 | 0.72 | 0.51 | 27 | 99 | 9280 | bioavailability [2]: 43%; IC50 (Cytochrome P450 2C9): > 50000 nM; IC50 [4]: 90 nM; Vd [5]: 1.3 L/kg; IC50 (Cytochrome P450 3A4): > 50000 nM; Vd [6]: 1.5 L/kg; clearance [7]: 13.3 mL/min/kg; clearance [9]: 17.2 mL/min/kg; IC50 (Cytochrome P450 2D6): > 50000 nM |
| CN(C)C(=O)N1CCN(Cc2ccnc(Nc3ncc(C#N)s3)c2)CC1 | 10 | 2.74 |  |  | 40 |  | 3510 | fraction unbound (Homo sapiens): 0.041; clearance [14]: 7.4 mL/min/kg; Vd [15]: 0.88 L/kg; half-life [16]: 2 h |
| CNC(=O)N1CCN(Cc2ccnc(Nc3ncc(C#N)s3)c2C)CC1 |  |  |  |  |  |  |  | Activity (Canis familiaris [17]): inactive; IC50 (Cytochrome P450 2C9): > 100000 nM; IC50 (Cytochrome P450 3A4): > 100000 nM; IC50 (Cytochrome P450 2D6): > 100000 nM |
| CNC(=O)N1CCN(Cc2ccnc(N(c3ncc([14C]#N)s3)C3O[C@H](C(=O)O)[C@@H](O)[C@H](O)[C@H]3O)c2)CC1 (stereo partly specified) |  |  |  |  |  |  |  | Stability (Rhesus monkey): 63.3%; Stability (Rattus norvegicus): 37.6% |
| c1ccc(-c2cnc(Nc3ccc(CN4CCCC4)cn3)s2)cc1 |  |  |  |  |  |  | 8 | Activity (Canis familiaris [18]): 10% |
| N#Cc1cnc(Nc2cc(CN3CCOCC3)ccn2)s1 | 8 |  |  |  | 43 |  |  | clearance [14]: 12.4 mL/min/kg; Vd [15]: 1 L/kg; half-life [16]: 2.5 h |
| N#Cc1cnc(Nc2cc(CN3CCN(C(=O)CO)CC3)ccn2)s1 | 9 | 1.68 | 0.47 | 0.88 | 35 | 61 | 9870 | fraction unbound (Homo sapiens): 0.262; half-life [20]: 6.6 h |
| CS(=O)(=O)N1CCN(Cc2ccnc(Nc3ncc(-c4ccccc4)s3)c2)CC1 |  |  |  |  |  |  | 130 |  |
| CC(=O)N1CCN(Cc2ccnc(Nc3ncc(-c4ccccc4)s3)c2)CC1 | 8 |  |  |  | 43 |  | 240 |  |
| N#Cc1cnc(Nc2cc(CN3CCN(C(N)=O)CC3)ccn2)s1 |  |  |  |  |  |  | 24700 | clearance [14]: 2.6 mL/min/kg; Vd [15]: 0.34 L/kg; half-life [16]: 2.9 h |

Further lines, with some results ahead:

| IC50 [1] [nM] | logP [3] | Vd [8] [L/kg] | clearance [10] [mL/min/kg] | IC50 [11] [nM] | bioavailability [12] [%] | Structure (SMILES) | IC50 [13] [nM] | also measured |
| --- | --- | --- | --- | --- | --- | --- | --- | --- |
| 3 |  |  |  | 15 |  | c1ccc(-c2cnc(Nc3cc(CN4CCCC4)ccn3)s2)cc1 |  | half-life [19]: 8 min |
| 7 | 2.06 | 0.96 | 1.8 | 31 | 95 | CS(=O)(=O)C1CCN(Cc2ccnc(Nc3ncc(C#N)s3)c2)CC1 |  |  |
| 13 | 2.05 | 0.72 | 1.2 | 41 | 87 | CC(=O)N1CCN(Cc2ccnc(Nc3ncc(C#N)s3)c2)CC1 |  | half-life [20]: 7.2 h; Activity (Canis familiaris [21]): inactive |
